The first assay deals with SH-SY5Y. The assay is described as follows: Antiproliferative activity against human SH-SY5Y cells after 48 hrs by MTT assay. In kind it is functional.
Conditions: not given
An outline of the steps:
(§1)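 Log-phase cells, harvested by trypsinization, seeded 24 h, then exposed to a range of compound concentrations for 48 h. Culture in RPMI 1640 with 4% FBS, penicillin/streptomycin, 37°C, 5% CO2. DMSO below 1% final; 5-Fu as positive control. Readout is MTT (0.5 mg/mL, 4 h), formazan dissolved in DMSO, absorbance at 570 nm. GI50 = 50% growth inhibition versus untreated cells; means ± SD of at least two independent experiments.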
For orientation: GI50 means the concentration giving 50% growth inhibition. Higher therefore signals less potent growth inhibition. In turn, `COc1ccc(Cn2cnc3c(N(C)c4ccc(OC)cc4)ncnc32)cc1` showed a 50% growth inhibitory concentration (GI50) of 27 µM.
In the case of `COc1cc(Cn2cnc3c(Cl)ncnc32)cc(OC)c1OC`, the GI50 was more than 100 µM.
Turning to `COc1ccc(N(C)c2ncnc3c2ncn3Cc2cc(OC)cc(OC)c2)cc1`, the GI50 is more than 100 µM.
As for `COc1ccc(Cn2cnc3c(Cl)ncnc32)cc1`, the GI50 is more than 50 µM.
The compound `O=c1[nH]cc(F)c(=O)[nH]1` [FLUOROURACIL] displayed a GI50 of 12 µM.
The compound `COc1cc(Cn2cnc3c(Cl)ncnc32)cc(OC)c1` came in with a GI50 of more than 100 µM.
For the compound `COc1ccc(Cn2cnc3c(N(C)c4ccc(OC)cc4)nc(Cl)nc32)cc1`, the 50% growth inhibitory concentration (GI50) is 31 µM.
As for `COc1ccc(N(C)c2nc(Cl)nc3c2ncn3Cc2cc(OC)cc(OC)c2)cc1`, the GI50 is more than 100 µM.
`COc1ccc(Cn2cnc3c(Cl)ncnc32)cc1OC`: the GI50 was more than 100 µM.
Compound `COc1ccc(N(C)c2nc(Cl)nc3[nH]cnc23)cc1` gave a GI50 of more than 100 µM.
Compound `COc1ccc(N(C)c2ncnc3c2ncn3C)cc1` had a GI50 of more than 100 µM.

The next assay concerns AGS. As to the kind of experiment: Antiproliferative activity against human AGS cells after 48 hrs by MTT assay. It counts as functional.
Conditions: not given
An outline of the steps: as §1
`COc1ccc(Cn2cnc3c(N(C)c4ccc(OC)cc4)ncnc32)cc1`: the GI50 was more than 100 µM.
The same measure, in the same setting: with `COc1cc(Cn2cnc3c(Cl)ncnc32)cc(OC)c1OC` the figure was more than 50 µM.
`COc1ccc(N(C)c2ncnc3c2ncn3Cc2cc(OC)cc(OC)c2)cc1`: the concentration for 50% growth inhibition (GI50) is more than 100 µM.
Same read-out and setting: with `COc1ccc(Cn2cnc3c(Cl)ncnc32)cc1` the figure was 29 µM; with `O=c1[nH]cc(F)c(=O)[nH]1` [FLUOROURACIL], 25 µM; with `COc1cc(Cn2cnc3c(Cl)ncnc32)cc(OC)c1`, more than 100 µM.
The same measure, in the same setting: with `COc1ccc(Cn2cnc3c(N(C)c4ccc(OC)cc4)nc(Cl)nc32)cc1` the figure was more than 100 µM; with `COc1ccc(N(C)c2nc(Cl)nc3c2ncn3Cc2cc(OC)cc(OC)c2)cc1`, 69 µM.
For the compound `COc1ccc(Cn2cnc3c(Cl)ncnc32)cc1OC`, the GI50 is more than 100 µM.
For `COc1ccc(N(C)c2nc(Cl)nc3[nH]cnc23)cc1`, the GI50 was 30 µM.
`COc1ccc(N(C)c2ncnc3c2ncn3C)cc1`: the GI50 was more than 100 µM.

The subject of another assay is K562. The assay is described as follows: Antiproliferative activity against human K562 cells after 48 hrs by MTT assay. It counts as functional. To be noted: K562, 48 h. An outline of the steps: as §1
Background: Formazan colour is commonly taken as a measure of viable cells.
Compound `COc1ccc(Cn2cnc3c(N(C)c4ccc(OC)cc4)ncnc32)cc1` showed a GI50 of more than 100 µM.
As for `COc1cc(Cn2cnc3c(Cl)ncnc32)cc(OC)c1OC`, the 50% growth inhibitory concentration (GI50) was more than 50 µM.
In turn, `COc1ccc(N(C)c2ncnc3c2ncn3Cc2cc(OC)cc(OC)c2)cc1` came in with a GI50 of 42 µM.
Compound `COc1ccc(Cn2cnc3c(Cl)ncnc32)cc1` displayed a GI50 of more than 50 µM.
`O=c1[nH]cc(F)c(=O)[nH]1` [FLUOROURACIL] gave a 50% growth inhibitory concentration (GI50) of 19 µM.
Still for that read-out and setting: for `COc1cc(Cn2cnc3c(Cl)ncnc32)cc(OC)c1` the value was more than 100 µM; for `COc1ccc(Cn2cnc3c(N(C)c4ccc(OC)cc4)nc(Cl)nc32)cc1`, more than 100 µM; for `COc1ccc(N(C)c2nc(Cl)nc3c2ncn3Cc2cc(OC)cc(OC)c2)cc1`, 42 µM.
`COc1ccc(Cn2cnc3c(Cl)ncnc32)cc1OC` had a GI50 of more than 50 µM.
In turn, `COc1ccc(N(C)c2nc(Cl)nc3[nH]cnc23)cc1` returned a GI50 of more than 100 µM.
`COc1ccc(N(C)c2ncnc3c2ncn3C)cc1` came in with a GI50 of more than 100 µM.

For the origin of these results see ChEMBL document CHEMBL4130374, “Discovery of 9H-purins as potential tubulin polymerization inhibitors: Synthesis, biological evaluation and structure-activity relationships” (Eur J Med Chem, 2017).
